Data set [1] deals with Rattus norvegicus. Description: Lymphopenic activity in po dosed Wistar rat assessed as reduction in blood lymphocyte count. In kind it is functional, organism-based. In outline:
(§1)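 Normotensive male Wistar rats given 1–10 mg/kg by gavage in 5% DMSO/7.5% succinylated gelatin. Blood taken before and 3, 6 and 24 h after dosing, with later times for some compounds. Lymphocytes counted by hematology analyzer. % LC change calculated per animal relative to the predose value (=100%). Mean ± SEM.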

The nature of data set [2]: Plasma concentration in Wistar rat at 10 mg/kg, po after 24 hrs. In kind it is ADME, organism-based. The arrangement: dose 10 mg/kg, route oral.
The target of data set [3] is Sphingosine 1-phosphate receptor 3 (Homo sapiens, UniProt Q99500). Description: Agonist activity at human recombinant S1P3 receptor expressed in CHO cells assessed as membrane-bound 35S-GTPgammaS incubated 30 mins prior to substrate addition measured after 1 hr by topcount scintillation counting analysis. In kind it is functional, cell-based. For orientation: Binding of GTPγS marks nucleotide exchange on a G protein.

Data set [4] has as its system Rattus norvegicus. As to the kind of experiment: Lymphopenic activity in Wistar rat assessed as reduction in blood lymphocyte count at 10 mg/kg, po after 24 hrs. It counts as functional. Summed up:
as §1

In data set [5] the test system is Rattus norvegicus. As to the kind of experiment: Lymphopenic activity in Wistar rat assessed as reduction in blood lymphocyte count at 10 mg/kg, po after 3 hrs. It counts as functional. On the set-up: scale not given: the % may be the effect or the level left. Summed up: as §1
A short description of data set [6]: Plasma concentration in Wistar rat at 10 mg/kg, po after 6 hrs. In kind it is ADME, organism-based. On the set-up: dose 10 mg/kg, route oral.
Data set [7] addresses Sphingosine 1-phosphate receptor 1 (Homo sapiens, UniProt P21453). As to the kind of experiment: Agonist activity at human recombinant S1P1 receptor expressed in CHO cells assessed as membrane-bound 35S-GTPgammaS incubated 30 mins prior to substrate addition measured after 1 hr by topcount scintillation counting analysis. It counts as functional, cell-based.
The nature of data set [8]: Plasma concentration in Wistar rat at 10 mg/kg, po after 3 hrs. It counts as ADME, organism-based. On the set-up: dose 10 mg/kg, route oral.
Data set [9] concerns Rattus norvegicus. As to the kind of experiment: Lymphopenic activity in Wistar rat assessed as reduction in blood lymphocyte count at 10 mg/kg, po after 72 hrs. It counts as functional. The arrangement: scale not given: the % may be the effect or the level left. In outline:
as §1

Data set [10] concerns Rattus norvegicus. Description: Lymphopenic activity in Wistar rat assessed as reduction in blood lymphocyte count at 10 mg/kg, po after 6 hrs. The arrangement: scale not given: the % may be the effect or the level left. It counts as functional. In outline:
as §1

In data set [11] the test system is Rattus norvegicus. Description: Lymphopenic activity in Wistar rat assessed as reduction in blood lymphocyte count at 10 mg/kg, po after 144 hrs. The arrangement: scale not given: the % may be the effect or the level left. It counts as functional. Summed up:
as §1

Data set [12] in a line: Half life in Wistar rat at 1 mg/kg, iv. It counts as ADME, organism-based. On the set-up: dose 1 mg/kg, route intravenous. As to conditions: in vivo. In outline:
(§2)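 Male Wistar rats (~250 g), jugular vein and carotid artery catheters implanted 2 days before dosing under isoflurane with buprenorphine analgesia. 1 mg/kg given as a 5 min jugular infusion in aqueous mixed micellar vehicle (phospholipids, bile acids). Serial EDTA blood sampling up to 24 h. Plasma analysed by LC-MS-MS after methanol precipitation. Noncompartmental analysis.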

A short description of data set [13]: Intrinsic clearance in Wistar rat liver microsomes at 1 uM by LC-MS/MS analysis. It counts as ADME. As to conditions: read-out: CLH. Summed up:
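Pooled male Wistar rat liver microsomes at 0.5 mg/mL protein. Compound at 1 µM, 37 °C, DMSO ≤0.1%. Started with NADPH-regenerating system (NADP, glucose 6-phosphate, MgCl2, G6PDH, pH 7.4 phosphate). Quenched with ice-cold methanol at times up to 15 min, then LC-MS-MS.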

Data set [14] in a line: Cmax in Wistar rat at 10 mg/kg, po. In kind it is ADME, organism-based. The arrangement: dose 10 mg/kg, route oral. As to conditions: in vivo. Summed up:
(§3)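 Male Wistar rats (~250 g), 10 mg/kg by gavage as a DMSO solution added to 7.5% succinylated gelatin in water (5% DMSO final). Sublingual blood under light isoflurane predose and at 0.5, 1, 2, 3, 4, 6, 8, 24 h into EDTA. Plasma LC-MS-MS after methanol precipitation. Noncompartmental parameters. Bioavailability referenced to 1 mg/kg iv.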

Data set [15] deals with Rattus norvegicus. Description: Clearance in Wistar rat at 1 mg/kg, iv. In kind it is ADME, organism-based. The arrangement: dose 1 mg/kg, route intravenous. Conditions: in vivo. Summed up: as §2
Data set [16] can be described thus: Tmax in Wistar rat at 10 mg/kg, po. In kind it is ADME, organism-based. The arrangement: dose 10 mg/kg, route oral. Conditions: in vivo. Summed up: as §3
A short description of data set [17]: AUC (0 to 24 hrs) in Wistar rat at 10 mg/kg, po. As to conditions: plasma. In kind it is ADME, organism-based. The arrangement: time < 24 hr, dose 10 mg/kg, route oral.
Data set [18] can be described thus: Volume of distribution at steady state in Wistar rat at 1 mg/kg, iv. On the set-up: dose 1 mg/kg, route intravenous. Conditions: in vivo, read-out: Vdss. In kind it is ADME, organism-based. In outline: as §2
Data set [19] in a line: Intrinsic clearance in Wistar rat hepatocytes assessed per 10^6 cells at 1 uM by LC-MS/MS analysis. In kind it is ADME, cell-based, Hepatocyte. As to conditions: read-out: CLH. Summed up:
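Male rat hepatocytes from two-step collagenase perfusion (viability ≥85%), plated at 5.0 × 10^5 viable cells/mL on collagen and preincubated ~3 h at 37 °C, 5% CO2. Compound at 1 µM final. Duplicate wells sampled at 0–24 h with methanol/0.3% SDS. LC-MS-MS (MRM). CLint from initial first-order disappearance rates.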

Data set [20] in a line: Oral bioavailability in Wistar rat at 10 mg/kg. It counts as ADME, organism-based. Conditions: in vivo. Summed up: as §3
In data set [21] the test system is Rattus norvegicus. As to the kind of experiment: Lymphopenic activity in Wistar rat assessed as reduction in blood lymphocyte count at 10 mg/kg, po after 96 hrs. It counts as functional. The arrangement: scale not given: the % may be the effect or the level left. In outline: as §1

Structures are written as SMILES. Active and inactive are the calls of the source. Bounds are passed on as bounds.

Chain of Sphingosine 1-phosphate receptor 1 (P21453 whole entry): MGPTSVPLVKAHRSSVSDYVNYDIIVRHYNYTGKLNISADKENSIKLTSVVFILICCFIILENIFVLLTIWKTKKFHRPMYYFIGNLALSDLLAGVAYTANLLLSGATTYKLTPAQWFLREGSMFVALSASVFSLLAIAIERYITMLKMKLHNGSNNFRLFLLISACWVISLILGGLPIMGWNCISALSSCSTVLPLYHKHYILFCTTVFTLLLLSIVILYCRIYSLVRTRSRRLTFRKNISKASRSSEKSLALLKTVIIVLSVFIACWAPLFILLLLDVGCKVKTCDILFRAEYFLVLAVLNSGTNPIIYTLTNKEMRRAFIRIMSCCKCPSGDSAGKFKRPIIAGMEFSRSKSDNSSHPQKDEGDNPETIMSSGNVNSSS
Chain of Sphingosine 1-phosphate receptor 3 (Q99500 whole entry): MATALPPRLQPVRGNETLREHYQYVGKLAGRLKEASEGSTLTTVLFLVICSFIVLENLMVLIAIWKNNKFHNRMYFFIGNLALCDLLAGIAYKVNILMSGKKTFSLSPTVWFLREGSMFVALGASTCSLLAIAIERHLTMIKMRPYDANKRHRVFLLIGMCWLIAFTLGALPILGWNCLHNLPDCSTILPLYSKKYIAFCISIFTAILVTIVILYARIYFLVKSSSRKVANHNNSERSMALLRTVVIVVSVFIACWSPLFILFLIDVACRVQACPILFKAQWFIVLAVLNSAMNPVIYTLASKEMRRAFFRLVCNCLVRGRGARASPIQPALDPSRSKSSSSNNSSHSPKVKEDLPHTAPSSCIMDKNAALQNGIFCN

One may read the EC50 as the concentration at which the effect is half-maximal. Turning to `Cc1cc(-c2noc(-c3ccc(CC(C)C)s3)n2)cc(C)c1OCC(O)CNC(=O)CO` (racemic), the Activity result in the data set with Rattus norvegicus [1] was “Dose-dependent effect”; in the data set on Rattus norvegicus [5], -75%; in the data set with Rattus norvegicus [9] it was 14%; in the data set with Rattus norvegicus [10], -79%. In data set [2], the concentration at 24 h was 23 ng/mL. In addition, the EC50 in data set [3] worked out at 247 nM; in [7] it was 0.6 nM. Besides, the “% change in blood lymphocyte count from predose” value (“% change” below) in the data set on Rattus norvegicus [4] is -66%. In [6], this molecule showed a concentration at 6 h of 680 ng/mL. The concentration at 3 h in [8] is 1010 ng/mL.
Regarding `Cc1cc(-c2noc(-c3sc(C)c4c3CCC(C)(C)C4)n2)cc(C)c1OCC(O)CNC(=O)CO` (racemic), the 50% effective concentration (EC50) was found to be 15 nM in data set [3] and 1.6 nM in [7]. In addition, in the data set with Rattus norvegicus [4], the “% change” value is recorded as -77%. Further, the Activity in the data set with Rattus norvegicus [5] is listed as -70%; in the data set with Rattus norvegicus [9], -73%; with Rattus norvegicus [11] it was -7%; with Rattus norvegicus [10], -73%.
A word on the half-life: it is the time needed for the level to fall by half in the phase considered. Usually Cmax stands for the peak of the concentration-time curve. A word on the clearance: it is a measure of how efficiently the substance is removed, as volume per time. In general, Tmax refers to the time at which the peak concentration occurs. As usually defined, the AUC(0-t) is the area under the concentration-time curve up to a stated or last time point. The term bioavailability denotes dose-corrected exposure relative to a reference, in per cent. Take `CCc1cc(CCC(=O)c2sc(CC)c3c2CCC(C)(C)C3)cc(C)c1OCC(O)CNC(=O)CO` (racemic): in data set [12], the half-life was 1.7 h. The molecule further returned a concentration at 24 h in data set [2] of less than 1.5 ng/mL. Also, in [13], the microsomal CLint at 1 µM was more than 1250 µL/min/mg. Also, the EC50 in [3] was 141 nM; in [7], 0.6 nM. Also, the Cmax in data set [14] came out at 141 ng/mL. The outcome with Rattus norvegicus [5] and in the data set on Rattus norvegicus [10] was Active. Besides, in the data set on Rattus norvegicus [15], the clearance turned out to be 46 mL/min/kg. The concentration at 6 h in [6] stood at 10 ng/mL. Besides, the Tmax in [16] worked out at 0.5 h. In addition, the concentration at 3 h in data set [8] amounted to 32 ng/mL. The same molecule showed an area under the curve AUC(0-t) at 24 h in data set [17] of 276 ng·h/mL. Further, in data set [18], the Vd was determined as 2.8 L/kg. Besides, in [19], the hepatocyte CLint at 1 µM is 107 µL/min/1e6 cells. The bioavailability in data set [20] came to 8%.
With `Cc1cc(-c2noc(-c3sc(C)c4c3C[C@@H]3[C@H]4C3(C)C)n2)cc(C)c1OCC(O)CNC(=O)CO` (mixture of isomers), the “% change” value in the data set with Rattus norvegicus [4] is recorded as -73%. Also, the Activity is given as -66% in the data set on Rattus norvegicus [5], 30% in the data set on Rattus norvegicus [21] and -69% in the data set with Rattus norvegicus [10].

The record behind these values is ChEMBL document CHEMBL3120099, “Novel S1P(1) receptor agonists--part 2: from bicyclo[3.1.0]hexane-fused thiophenes to isobutyl substituted thiophenes” (J Med Chem, 2014).
